The target of data set [1] is Poly [ADP-ribose] polymerase 2 (Homo sapiens) (UniProt Q9UGN5). Briefly: Inhibition of human recombinant PARP2 incubated for 1 hr using histone substrate at 1 uM by luminescence based assay. The essentials: (§1)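 Recombinant PARP enzyme reactions were run in duplicate for 1 h at rt on histone-coated plates in Tris·HCl pH 8.0 buffer with NAD+, biotinylated NAD+ and activated DNA. Detection used streptavidin-HRP for 30 min at rt, then a chemiluminescent developer. % inhibition = 100 − % activity, scaled between the no-compound (100%) and no-enzyme (0%) signals.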

The nature of data set [2]: Lipophilicity, log D of the compound at pH 7.4. Type of data set: physicochemical. The conditions noted are these: buffer.
Data set [3] concerns the target T1, Poly [ADP-ribose] polymerase tankyrase-1 (Homo sapiens, UniProt O95271).
T1 sequence (O95271 whole entry): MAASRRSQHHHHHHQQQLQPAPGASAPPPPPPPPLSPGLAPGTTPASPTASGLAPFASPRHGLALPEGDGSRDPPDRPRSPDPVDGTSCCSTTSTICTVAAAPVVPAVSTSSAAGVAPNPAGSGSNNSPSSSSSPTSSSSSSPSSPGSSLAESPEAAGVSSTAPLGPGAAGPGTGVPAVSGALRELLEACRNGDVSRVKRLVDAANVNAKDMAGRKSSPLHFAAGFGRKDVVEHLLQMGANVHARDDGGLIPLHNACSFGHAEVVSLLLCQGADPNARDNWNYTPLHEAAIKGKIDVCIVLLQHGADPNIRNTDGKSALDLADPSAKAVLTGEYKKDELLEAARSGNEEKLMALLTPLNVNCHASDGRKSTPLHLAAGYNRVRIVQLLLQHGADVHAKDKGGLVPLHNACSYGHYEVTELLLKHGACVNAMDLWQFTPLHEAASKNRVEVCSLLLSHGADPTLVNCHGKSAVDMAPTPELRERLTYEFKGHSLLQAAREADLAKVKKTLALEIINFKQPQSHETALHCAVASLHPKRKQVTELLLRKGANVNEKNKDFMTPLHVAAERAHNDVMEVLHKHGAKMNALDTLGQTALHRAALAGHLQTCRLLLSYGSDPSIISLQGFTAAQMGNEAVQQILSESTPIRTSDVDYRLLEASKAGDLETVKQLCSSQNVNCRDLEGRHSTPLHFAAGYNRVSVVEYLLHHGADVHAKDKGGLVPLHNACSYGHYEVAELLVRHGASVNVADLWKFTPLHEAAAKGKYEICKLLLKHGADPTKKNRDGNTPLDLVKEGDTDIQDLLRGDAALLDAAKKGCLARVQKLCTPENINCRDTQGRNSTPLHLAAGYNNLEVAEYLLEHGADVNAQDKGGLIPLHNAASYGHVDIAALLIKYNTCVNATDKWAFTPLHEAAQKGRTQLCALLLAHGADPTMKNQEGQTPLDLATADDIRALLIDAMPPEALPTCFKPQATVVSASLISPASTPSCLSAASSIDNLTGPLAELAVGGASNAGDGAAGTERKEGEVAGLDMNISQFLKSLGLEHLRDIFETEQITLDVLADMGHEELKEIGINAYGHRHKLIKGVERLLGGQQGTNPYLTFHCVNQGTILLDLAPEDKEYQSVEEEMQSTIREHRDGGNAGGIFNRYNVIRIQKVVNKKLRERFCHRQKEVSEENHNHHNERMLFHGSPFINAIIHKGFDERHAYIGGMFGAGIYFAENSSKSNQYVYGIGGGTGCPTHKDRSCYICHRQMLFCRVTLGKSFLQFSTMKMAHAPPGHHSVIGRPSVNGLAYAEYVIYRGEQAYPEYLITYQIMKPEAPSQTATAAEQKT
Briefly: Inhibition of GST-tagged human recombinant TNKS1 incubated for 1 hr using NAD+, biotinylated NAD+ and activated DNA by luminescence based assay.

The target of data set [4] is Tankyrase 1/2 (Homo sapiens) (UniProt Q9H2K2+O95271). Kind of data set: Inhibition of tankyrase in human DLD1 cells assessed as reduction in Wnt activity at 10 uM after 24 hrs by TCF-luciferase reporter gene assay. Type of data set: cell-based. The following applies: DLD-1. In short, it runs like this:
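DLD-1 cells were transduced with a TOP-TCF firefly luciferase lentivirus plus a renilla luciferase lentivirus (1:20), with renilla used to normalise for infection efficiency. Compound was tested at 10 μM for 24 h, with DMSO as the negative control. Cells were then lysed for dual-luciferase read-out, and activity was taken as the TOP/RL ratio. Data are the average of at least three separate experiments ± SD.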

Data set [5] has as its target Poly [ADP-ribose] polymerase 2 (Homo sapiens) (UniProt Q9UGN5). Briefly: Inhibition of human recombinant PARP2 incubated for 1 hr using histone substrate at 10 uM by luminescence based assay. In short, it runs like this:
as §1

Data set [6] addresses Protein mono-ADP-ribosyltransferase PARP14 (Homo sapiens) (UniProt Q460N5). Kind of data set: Inhibition of human recombinant PARP14 at 100 uM incubated for 1 hr using NAD+, biotinylated NAD+ and activated DNA by luminescence based assay. In short, it runs like this:
as §1

Structures are written as SMILES.

Poly [ADP-ribose] polymerase 2 (Homo sapiens), sequence (Q9UGN5 whole entry): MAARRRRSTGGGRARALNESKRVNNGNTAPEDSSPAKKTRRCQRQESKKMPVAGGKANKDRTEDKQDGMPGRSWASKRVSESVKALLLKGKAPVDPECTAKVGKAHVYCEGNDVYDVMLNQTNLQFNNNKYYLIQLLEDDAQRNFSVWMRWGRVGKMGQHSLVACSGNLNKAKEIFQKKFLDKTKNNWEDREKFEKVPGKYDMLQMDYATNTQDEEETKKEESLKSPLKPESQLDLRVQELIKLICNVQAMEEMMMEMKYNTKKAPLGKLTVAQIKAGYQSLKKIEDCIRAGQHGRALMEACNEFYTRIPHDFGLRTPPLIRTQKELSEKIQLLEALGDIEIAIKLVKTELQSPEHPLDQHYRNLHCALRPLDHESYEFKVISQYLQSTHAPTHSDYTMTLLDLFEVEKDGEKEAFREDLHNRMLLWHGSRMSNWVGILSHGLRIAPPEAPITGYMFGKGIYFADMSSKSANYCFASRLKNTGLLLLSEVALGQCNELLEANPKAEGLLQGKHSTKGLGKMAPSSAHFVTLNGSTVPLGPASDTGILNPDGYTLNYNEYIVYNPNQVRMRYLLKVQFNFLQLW
Tankyrase 1/2 (Homo sapiens), sequence (Q9H2K2 whole entry, looked up, one chain of several): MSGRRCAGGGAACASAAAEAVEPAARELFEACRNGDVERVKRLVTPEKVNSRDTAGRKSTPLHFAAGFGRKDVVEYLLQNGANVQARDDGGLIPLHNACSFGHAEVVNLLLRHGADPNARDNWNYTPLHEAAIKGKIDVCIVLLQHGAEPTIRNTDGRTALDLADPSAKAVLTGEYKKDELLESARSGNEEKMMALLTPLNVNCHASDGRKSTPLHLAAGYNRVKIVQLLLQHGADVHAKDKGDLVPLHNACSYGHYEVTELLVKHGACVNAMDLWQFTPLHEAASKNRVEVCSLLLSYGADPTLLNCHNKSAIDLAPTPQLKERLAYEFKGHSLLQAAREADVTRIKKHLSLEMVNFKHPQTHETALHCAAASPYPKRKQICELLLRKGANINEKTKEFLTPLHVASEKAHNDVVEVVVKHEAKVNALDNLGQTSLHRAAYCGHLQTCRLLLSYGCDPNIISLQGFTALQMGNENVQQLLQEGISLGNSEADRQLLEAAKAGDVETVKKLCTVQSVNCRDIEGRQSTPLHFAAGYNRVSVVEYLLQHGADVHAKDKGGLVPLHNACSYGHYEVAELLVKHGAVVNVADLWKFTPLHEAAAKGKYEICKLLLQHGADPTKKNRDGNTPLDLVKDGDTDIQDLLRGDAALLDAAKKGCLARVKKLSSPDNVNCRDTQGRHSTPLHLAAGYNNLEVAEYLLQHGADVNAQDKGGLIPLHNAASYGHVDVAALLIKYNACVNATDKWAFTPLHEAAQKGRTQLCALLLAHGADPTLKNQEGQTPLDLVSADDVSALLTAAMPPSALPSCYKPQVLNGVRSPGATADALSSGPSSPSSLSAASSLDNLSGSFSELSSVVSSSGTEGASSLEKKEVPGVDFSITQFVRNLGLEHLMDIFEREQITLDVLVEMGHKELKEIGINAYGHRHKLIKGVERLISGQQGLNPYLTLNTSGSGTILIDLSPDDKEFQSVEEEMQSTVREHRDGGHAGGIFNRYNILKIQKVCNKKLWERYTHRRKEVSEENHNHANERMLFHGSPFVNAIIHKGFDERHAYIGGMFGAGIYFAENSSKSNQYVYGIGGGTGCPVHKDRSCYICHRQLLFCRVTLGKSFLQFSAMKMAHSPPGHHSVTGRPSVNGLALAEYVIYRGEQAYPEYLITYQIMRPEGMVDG
Protein mono-ADP-ribosyltransferase PARP14 (Homo sapiens), sequence (Q460N5 whole entry): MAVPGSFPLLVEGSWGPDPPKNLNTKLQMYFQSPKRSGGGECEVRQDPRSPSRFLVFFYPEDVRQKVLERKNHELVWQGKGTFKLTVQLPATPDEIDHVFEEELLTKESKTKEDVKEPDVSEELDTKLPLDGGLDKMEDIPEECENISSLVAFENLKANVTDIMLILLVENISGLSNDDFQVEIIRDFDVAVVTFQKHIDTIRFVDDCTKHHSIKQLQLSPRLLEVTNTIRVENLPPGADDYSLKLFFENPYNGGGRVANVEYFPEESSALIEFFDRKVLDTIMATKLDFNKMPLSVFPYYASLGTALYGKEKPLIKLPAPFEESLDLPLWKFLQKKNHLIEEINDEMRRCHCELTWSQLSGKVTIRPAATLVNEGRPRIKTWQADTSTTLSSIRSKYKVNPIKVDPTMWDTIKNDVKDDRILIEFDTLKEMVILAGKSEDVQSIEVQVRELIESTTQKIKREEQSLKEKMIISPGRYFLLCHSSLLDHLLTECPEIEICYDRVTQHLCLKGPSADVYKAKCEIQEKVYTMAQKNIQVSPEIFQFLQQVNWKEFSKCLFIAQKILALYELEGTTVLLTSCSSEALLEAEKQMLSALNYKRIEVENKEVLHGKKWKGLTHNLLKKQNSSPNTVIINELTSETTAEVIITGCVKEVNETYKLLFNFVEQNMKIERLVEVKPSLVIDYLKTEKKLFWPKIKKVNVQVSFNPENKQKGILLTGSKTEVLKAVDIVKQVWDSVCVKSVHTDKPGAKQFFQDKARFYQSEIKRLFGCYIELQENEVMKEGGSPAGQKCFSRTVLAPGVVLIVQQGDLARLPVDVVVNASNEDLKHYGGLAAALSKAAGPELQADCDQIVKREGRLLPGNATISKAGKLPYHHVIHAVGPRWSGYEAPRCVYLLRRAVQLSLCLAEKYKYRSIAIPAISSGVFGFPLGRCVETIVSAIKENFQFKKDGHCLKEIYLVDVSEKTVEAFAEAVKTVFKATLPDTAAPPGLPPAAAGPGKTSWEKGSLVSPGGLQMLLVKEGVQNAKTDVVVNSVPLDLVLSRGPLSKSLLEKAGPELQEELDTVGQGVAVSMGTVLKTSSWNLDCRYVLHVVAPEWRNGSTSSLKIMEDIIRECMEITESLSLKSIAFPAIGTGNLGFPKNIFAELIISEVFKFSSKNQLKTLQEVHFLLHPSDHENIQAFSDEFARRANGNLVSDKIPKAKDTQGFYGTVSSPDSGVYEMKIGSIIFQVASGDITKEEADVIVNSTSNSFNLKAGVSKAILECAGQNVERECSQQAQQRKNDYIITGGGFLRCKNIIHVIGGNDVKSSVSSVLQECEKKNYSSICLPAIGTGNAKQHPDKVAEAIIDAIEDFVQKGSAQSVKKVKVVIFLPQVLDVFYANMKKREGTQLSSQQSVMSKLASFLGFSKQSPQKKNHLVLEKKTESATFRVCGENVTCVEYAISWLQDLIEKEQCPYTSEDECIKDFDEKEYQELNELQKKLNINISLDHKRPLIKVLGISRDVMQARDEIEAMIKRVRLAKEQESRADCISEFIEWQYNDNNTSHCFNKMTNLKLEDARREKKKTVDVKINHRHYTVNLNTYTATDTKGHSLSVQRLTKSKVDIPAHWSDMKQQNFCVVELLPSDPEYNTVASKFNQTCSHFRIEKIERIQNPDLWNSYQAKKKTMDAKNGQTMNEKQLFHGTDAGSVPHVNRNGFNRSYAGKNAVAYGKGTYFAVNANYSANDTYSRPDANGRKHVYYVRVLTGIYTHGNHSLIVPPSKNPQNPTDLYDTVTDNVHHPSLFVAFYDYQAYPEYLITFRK

Regarding `O=c1[nH]c2ccccc2c2c1sc1ccccc12`, the inhibition in data set [1] worked out at 14%. This molecule came in with a logD in data set [2] of 3.75. Further, the 50% inhibitory concentration (IC50) in data set [3] was determined as 90 nM.

Regarding `COc1ccc2c(c1)nc(O)c1sc3ccccc3c12`, the inhibition is 27% in data set [1] and 37% in data set [4]. In addition, in data set [2], the logD came out at 3.59.

With `O=c1[nH]c(C2CCCCC2)nc2c1sc1ccccc12`, the inhibition in data set [1] stood at 14%. In data set [2], the logD came out at 3.89.

Take `O=c1[nH]c2ccccc2c2c1sc1ccc(O)cc12`: the inhibition in data set [1] was 93%. The molecule also gave a log distribution coefficient (logD) in data set [2] of 3.44.

On to `Oc1nc(-c2ccc(C(F)(F)F)cc2)nc2c1CSCC2`, for which the inhibition in data set [5] was determined as 100%.

For `COc1ccc2sc3c(O)nc4ccccc4c3c2c1`, the inhibition stood at 17% in data set [1] and 21% in data set [4]. The molecule further yielded a logD in data set [2] of 3.59.

For the molecule `Cc1ccc(-c2nc3c(sc4ccccc43)c(=O)[nH]2)cc1`, the inhibition in data set [1] is 4%. Also, in data set [2], the pH-dependent lipophilicity (logD) is 4.13. Moreover, the IC50 in data set [3] was found to be 19.4 nM.

`O=c1[nH]c2cc(O)ccc2c2c1sc1ccccc12`: the inhibition in data set [1] worked out at 64%. In data set [2], this molecule gave a logD of 3.43.

Turning to `O=c1[nH]c2ccccc2c2ccsc12`, the inhibition in data set [1] came to 91%. This molecule also returned a logD in data set [2] of 2.65.

Consider `O=c1[nH]c(-c2ccccc2)nc2c1sc1ccccc12`, for which the inhibition in data set [1] came to 0%. The log distribution coefficient (logD) in data set [2] turned out to be 3.62.

`O=c1[nH]c(-c2ccccc2)cc2ccsc12`: the inhibition in data set [1] was found to be 26%. This molecule also came in with a pH-dependent lipophilicity (logD) in data set [2] of 2.53.

Regarding `O=c1[nH]c(-c2ccccc2)nc2c3c(sc12)CCCC3`, the inhibition in data set [1] was 11%. For the same molecule, in data set [2], the pH-dependent lipophilicity (logD) came out at 4.11.

For the molecule `COc1cccc(/C=C/C(=O)O)c1`, the inhibition in data set [6] came out at 17%.

Turning to `O=c1[nH]c(-c2ccccc2)cc2c1sc1ccccc12`, the inhibition in data set [1] was 11%. The same molecule displayed a pH-dependent lipophilicity (logD) in data set [2] of 3.63. In addition, the IC50 in data set [3] came out at 181 nM.

With `Oc1cc(-c2ccccc2)c2ccccc2n1`, the inhibition in data set [1] was 3%. This molecule yielded a logD in data set [2] of 3.03.

As to `O=c1[nH]ccc2ccsc12`, the inhibition in data set [1] amounted to 24%. In data set [2], the log distribution coefficient (logD) is 1.24.

For `O=c1[nH]c(-c2cccs2)nc2c1sc1ccccc12`, the inhibition in data set [1] was found to be 9%. Also, the logD in data set [2] turned out to be 3.52.

Turning to `COc1ccc2c(c1)[nH]c(=O)c1sc3ccc(OC)cc3c12`, the inhibition in data set [1] was 12%. In data set [2], this molecule registered a pH-dependent lipophilicity (logD) of 3.43.

As for `O=c1[nH]ccc2c1sc1ccccc12`, the inhibition in data set [1] is 34%. In data set [2], this molecule registered a logD of 3.62.
